The source made the active and inactive calls.
Key:
Mus musculus [1] = test: Reversal of morphine induced constipation in Swiss Webster mouse at 10 mg/kg, po for 5 mins followed by morphine addition at 5 mg/kg and measured after 20 mins by carmine red dye assay; type: functional
How it was run: (§1)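 Male Swiss Webster mice, 5–6 per group, housed singly. Compound or vehicle given s.c. or by oral gavage 5 min before morphine (10 or 5 mg/kg) or vehicle. 20 min after morphine, 0.2 mL of 6% carmine red in 0.5% CMC given orally (time 0). Time to first red pellet recorded, 6-h cutoff. Dunnett-corrected one-way ANOVA.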

[2] = biological target: T1, Kappa-type opioid receptor (Homo sapiens, UniProt P41145); test: Antagonist activity at human recombinant kappa opioid receptor assessed as reduction in U50,488H-induced […]-GTPgammaS binding; type: functional
Mus musculus [3] = test: Gastroprokinetic activity in Swiss Webster mouse assessed as stimulation of gastrointestinal motility by measuring time required to defecation of red fecal pellet at 10 mg/kg, po incubated for 5 mins followed by morphine addition at 5 mg/kg and measured after 20 mins by carmine red dye assay; type: functional; conditions: time 25 min; how it was run: as §1
Mu-type opioid receptor [4] = biological target: Mu-type opioid receptor (Homo sapiens, UniProt P35372); test: Antagonist activity at human recombinant mu opioid receptor assessed as reduction in DAMGO-induced […]-GTPgammaS binding; type: functional
[5] = biological target: T1, Kappa-type opioid receptor; test: Displacement of [3H]-U69593 from human recombinant kappa opioid receptor by radioligand binding assay
Mu-type opioid receptor [6] = biological target: T2, Mu-type opioid receptor (Mus musculus, UniProt P42866); test: Binding affinity to mouse mu opioid receptor expressed in CHO cells in presence of naltrexone incubated for 1.5 hrs by competitive radioligand binding assay; type: cell-based
How it was run: (§2)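 Competition binding. Membranes (30 μg protein) from CHO cells with mouse MOR or KOR, or human DOR. Incubated with radioligand and varying test concentrations in TME buffer, pH 7.4, 1.5 h at 30 °C. Filtration harvest. Nonspecific binding defined with 5 μM naltrexone (MOR), U50,488 (KOR) or SNC80 (DOR). IC₅₀ by nonlinear regression, converted to Ki by Cheng-Prusoff. Selectivity ratios taken from these Ki values. At least three independent experiments.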

Mu-type opioid receptor [7] = biological target: T2, Mu-type opioid receptor; test: Antagonist activity at mouse mu opioid receptor expressed in CHO cell membrane assessed as reduction in DAMGO-induced […]-GTPgammaS binding incubated for 1.5 hrs by liquid scintillation counting method; type: functional, cell membranes
[8] = Selectivity index, ratio of Ki for binding affinity to human delta opioid receptor to Ki for binding affinity to mouse mu opioid receptor; how it was run: as §2
[9] = biological target: T3, Kappa-type opioid receptor (Mus musculus, UniProt P33534); test: Binding affinity to mouse kappa opioid receptor expressed in CHO cells in presence of U50488 incubated for 1.5 hrs by competitive radioligand binding assay; type: cell-based; how it was run: as §2
[10] = biological target: Mu-type opioid receptor (Mus musculus) (UniProt P42866); test: Antagonist activity at mouse mu opioid receptor expressed in CHO cell membrane assessed as reduction in DAMGO-induced […]-GTPgammaS binding by measuring maximal efficacy incubated for 1.5 hrs by liquid scintillation counting method relative to control; type: functional, cell membranes
How it was run: (§3)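 [³⁵S]GTPγS binding. Membranes (10 μg protein) from CHO cells expressing MOR, KOR or DOR. Buffer TME (50 mM Tris, 3 mM MgCl₂, 0.2 mM EGTA, pH 7.4) with 100 mM NaCl, 20 μM GDP and 0.1 nM [³⁵S]GTPγS. Test compound at varying concentrations. Incubation 1.5 h at 30 °C. Nonspecific binding with 20 μM unlabeled GTPγS. Reference full agonist at 3 μM: DAMGO (MOR), U50488H (KOR), SNC80 (DOR). Filtration, then scintillation counting. Duplicates, at least three repeats.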

Mus musculus [11] = species: Mus musculus; test: Selectivity index, ratio of Ki for binding affinity to mouse kappa opioid receptor to Ki for binding affinity to mouse mu opioid receptor; how it was run: as §2
[12] = biological target: T4, Delta-type opioid receptor (Homo sapiens, UniProt P41143); test: Binding affinity to human delta opioid receptor in presence of SNC80 incubated for 1.5 hrs by competitive radioligand binding assay; how it was run: as §2
Mus musculus [13] = test: Antinociceptive activity against sc dosed Swiss Webster mouse model assessed as effect on morphine induced antinociception by measuring tail withdrawal latency from warm water incubated for 5 mins followed by morphine addition measured after 20 mins by warm water tail immersion assay; type: functional; conditions: for Activity: time 25.0 min
How it was run: (§4)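 Male Swiss Webster mice, 5–8 weeks, 25–35 g, 6 per group. Tail immersed (distal third) in water at 56 ± 0.1 °C. Mice included only with baseline latency 2–4 s. Compound 10 mg/kg s.c.; in the challenge arm it was given 5 min before morphine 10 mg/kg s.c. Latency read 20 min after injection, 10-s cutoff. %MPE = (test − control)/(10 − control) × 100. Dunnett-corrected one-way ANOVA.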

Mus musculus [14] = test: Antinociceptive activity against Swiss Webster mouse assessed as tail withdrawal latency from warm water by measuring maximum possible effect at 10 mg/kg, sc measured after 20 mins by warm water tail immersion assay; type: functional; how it was run: as §4
Mus musculus [15] = test: Antinociceptive activity against Swiss Webster mouse assessed as tail withdrawal latency from warm water by measuring maximum possible effect at 10 mg/kg, sc incubated for 5 mins followed by morphine addition measured after 20 mins by warm water tail immersion assay; type: functional; conditions: time 25 min; how it was run: as §4
Mus musculus [16] = test: Gastroprokinetic activity in Swiss Webster mouse assessed as stimulation of gastrointestinal motility by measuring time required to defecation of red fecal pellet at 10 mg/kg, sc incubated for 5 mins followed by morphine addition at 10 mg/kg and measured after 20 mins by carmine red dye assay; type: functional; conditions: time 25 min; how it was run: as §1
Mus musculus [17] = test: Gastroprokinetic activity in Swiss Webster mouse assessed as stimulation of gastrointestinal motility by measuring time required to defecation of red fecal pellet at 10 mg/kg, po incubated for 5 mins followed by morphine addition at 10 mg/kg and measured after 20 mins by carmine red dye assay; type: functional; conditions: time 25 min; how it was run: as §1
Mus musculus [18] = test: Reversal of morphine induced constipation in Swiss Webster mouse at 10 mg/kg, po for 5 mins followed by morphine addition measured after 20 mins by carmine red dye assay relative to control; type: functional; conditions: time 25 min; how it was run: as §1
[19] = biological target: T4, Delta-type opioid receptor; test: Antagonist activity at human delta opioid receptor expressed in CHO cell membrane assessed as reduction in SNC80-induced […]-GTPgammaS binding by measuring maximal efficacy incubated for 1.5 hrs by liquid scintillation counting method relative to control; type: functional, cell membranes; how it was run: as §3
[20] = biological target: T1, Kappa-type opioid receptor; test: Antagonist activity at kappa opioid receptor (unknown origin) expressed in CHO cell membrane assessed as reduction in U50,488H -induced […]-GTPgammaS binding by measuring maximal efficacy incubated for 1.5 hrs by liquid scintillation counting method relative to control; type: functional, cell membranes; how it was run: as §3
[21] = biological target: T3, Kappa-type opioid receptor; test: Antagonist activity at kappa opioid receptor (unknown origin) expressed in CHO cell membrane assessed as reduction in U50,488H-induced […]-GTPgammaS binding incubated for 1.5 hrs by liquid scintillation counting method; type: functional, cell membranes
[22] = biological target: T4, Delta-type opioid receptor; test: Antagonist activity at human delta opioid receptor expressed in CHO cell membrane assessed as reduction in SNC80-induced […]-GTPgammaS binding incubated for 1.5 hrs by liquid scintillation counting method; type: functional, cell membranes

## C[N@+]1(CC2CC2)CC[C@]23c4c5ccc(O)c4O[C@H]2C(=O)CC[C@@]3(O)[C@H]1C5 [METHYLNALTREXONE]
Mus musculus [1]; time 25.0 min
  Activity: inactive
[2]
  EC50: > 10000 nM
Mus musculus [3]
  Time: 111 min
Mu-type opioid receptor [4]
  EC50: > 10000 nM
[5]
  Ki: 32.1 nM

## O=C(N[C@@H]1CC[C@@]2(O)[C@H]3Cc4ccc(O)c5c4[C@@]2(CCN3CC2CC2)[C@H]1O5)c1ncc[nH]1
Mu-type opioid receptor [6]
  Ki: 0.44 nM
Mu-type opioid receptor [7]
  EC50: 1.74 nM
[8]
  Ratio Ki: 335
[9]
  Ki: 4.8 nM
[10]
  Emax: 7.5%
Mus musculus [11]
  Ratio Ki: 11
[12]
  Ki: 146 nM
Mus musculus [13]
  Activity: inactive
Mus musculus [14]
  Activity: inactive
Mus musculus [15]
  MPE: 32.7%

## O=C(N[C@H]1CC[C@@]2(O)[C@H]3Cc4ccc(O)c5c4[C@@]2(CCN3CC2CC2)[C@H]1O5)c1ncc[nH]1
Mu-type opioid receptor [6]
  Ki: 0.47 nM
Mu-type opioid receptor [7]
  EC50: 2.01 nM
[8]
  Ratio Ki: 152
[9]
  Ki: 1.77 nM
[10]
  Emax: 7.85%
Mus musculus [11]
  Ratio Ki: 4
[12]
  Ki: 70.9 nM
Mus musculus [13]; time 25 min
  AD50: 5.3 mg/kg
Mus musculus [14]
  Activity: inactive
Mus musculus [15]
  MPE: 9.2%

## O=C(Cc1cn[nH]c1)N[C@H]1CC[C@@]2(O)[C@H]3Cc4ccc(O)c5c4[C@@]2(CCN3CC2CC2)[C@H]1O5
Mu-type opioid receptor [6]
  Ki: 0.88 nM
Mus musculus [16]
  Time: 172 min
Mu-type opioid receptor [7]
  EC50: 8.17 nM
[8]
  Ratio Ki: 3920
[9]
  Ki: 104 nM
[10]
  Emax: 28.4%
Mus musculus [17]
  Time: 70 min
Mus musculus [11]
  Ratio Ki: 118
Mus musculus [18]
  Activity: 39%
[12]
  Ki: 3440 nM
Mus musculus [13]
  Activity: inactive
Mus musculus [14]
  Activity: inactive

## O=C(N[C@@H]1CC[C@@]2(O)[C@H]3Cc4ccc(O)c5c4[C@@]2(CCN3CC2CC2)[C@H]1O5)c1ccncc1
Mus musculus [1]; time 25.0 min
  Activity: inactive
Mus musculus [3]
  Time: 151 min

## O=C(Cc1cn[nH]c1)N[C@@H]1CC[C@@]2(O)[C@H]3Cc4ccc(O)c5c4[C@@]2(CCN3CC2CC2)[C@H]1O5
Mu-type opioid receptor [6]
  Ki: 0.17 nM
Mus musculus [16]
  Time: 174 min
[8]
  Ratio Ki: 390
[9]
  Ki: 13.9 nM
[10]
  Emax: 22.2%
Mus musculus [17]
  Time: 69 min
Mus musculus [11]
  Ratio Ki: 82
Mus musculus [18]
  Activity: 40%
[12]
  Ki: 66.6 nM
Mus musculus [13]
  Activity: inactive
Mus musculus [14]
  Activity: inactive

## O=C(N[C@@H]1CC[C@@]2(O)[C@H]3Cc4ccc(O)c5c4[C@@]2(CCN3CC2CC2)[C@H]1O5)c1cnc[nH]1
Mus musculus [1]; time 25 min
  Activity: 75%
Mu-type opioid receptor [6]
  Ki: 0.58 nM
Mus musculus [3]
  Time: 27 min
Mus musculus [16]
  Time: 137 min
Mu-type opioid receptor [7]
  EC50: 1.15 nM
[9]
  Ki: 18.8 nM
Mus musculus [17]
  Time: 71 min
[19]
  Emax: 22.1%
[20]
  Emax: 9.03%
Mus musculus [18]
  Activity: 38%
[12]
  Ki: 209 nM
Mus musculus [13]
  Activity: inactive
Mus musculus [14]
  Activity: inactive
[21]
  EC50: 11.7 nM

## O=C(Cc1cc[nH]n1)N[C@H]1CC[C@@]2(O)[C@H]3Cc4ccc(O)c5c4[C@@]2(CCN3CC2CC2)[C@H]1O5
Mu-type opioid receptor [6]
  Ki: 1.05 nM
Mus musculus [16]
  Time: 154 min
Mu-type opioid receptor [7]
  EC50: 6.17 nM
[9]
  Ki: 154 nM
Mus musculus [17]
  Time: 57 min
[19]; filed as antagonist
  Emax: 69.3%
[20]; filed as antagonist
  Emax: 49.9%
[12]
  Ki: 195 nM
Mus musculus [13]
  Activity: inactive
Mus musculus [14]
  Activity: inactive
[22]
  EC50: 20.5 nM
[21]
  EC50: 99 nM

## O=C(N[C@H]1CC[C@@]2(O)[C@H]3Cc4ccc(O)c5c4[C@@]2(CCN3CC2CC2)[C@H]1O5)c1cc[nH]n1
Mu-type opioid receptor [6]
  Ki: 0.61 nM
Mu-type opioid receptor [7]
  EC50: 2.33 nM
[8]
  Ratio Ki: 35
[9]
  Ki: 1.05 nM
[10]
  Emax: 19.6%
Mus musculus [11]
  Ratio Ki: 2
[12]
  Ki: 21.2 nM
Mus musculus [13]
  Activity: inactive
Mus musculus [14]
  Activity: inactive

## O=C(CCc1cc[nH]n1)N[C@H]1CC[C@@]2(O)[C@H]3Cc4ccc(O)c5c4[C@@]2(CCN3CC2CC2)[C@H]1O5
Mu-type opioid receptor [6]
  Ki: 0.5 nM
Mu-type opioid receptor [7]
  EC50: 4.22 nM
[8]
  Ratio Ki: 433
[9]
  Ki: 2.75 nM
[10]
  Emax: 22.2%
Mus musculus [11]
  Ratio Ki: 6
[12]
  Ki: 217 nM
Mus musculus [13]
  Activity: inactive
Mus musculus [14]
  Activity: inactive

## O=C(N[C@H]1CC[C@@]2(O)[C@H]3Cc4ccc(O)c5c4[C@@]2(CCN3CC2CC2)[C@H]1O5)c1cnc[nH]1
Mu-type opioid receptor [6]
  Ki: 1.11 nM
Mu-type opioid receptor [7]
  EC50: 4.42 nM
[8]
  Ratio Ki: 29
[9]
  Ki: 2.76 nM
[10]
  Emax: 20.7%
Mus musculus [11]
  Ratio Ki: 2
[12]
  Ki: 32.5 nM
Mus musculus [13]
  Activity: inactive
Mus musculus [14]
  Activity: inactive

Reference: ChEMBL document CHEMBL5046294, “Rational Design, Chemical Syntheses, and Biological Evaluations of Peripherally Selective Mu Opioid Receptor Ligands as Potential Opioid Induced Constipation Treatment” (J Med Chem, 2022)
